pEC50, pKi: −log10 of the molar value.
Key:
Liver [1] = assay: Unbound intrinsic clearance in human liver microsomes at 10 uM preincubated for 5 mins followed by NADPH addition measured after 60 mins by HPLC-UV-MS analysis; assay type: ADME, microsome; details: 1 h
[2] = Permeability in MDCK cells; assay type: ADME, cell-based, Canis lupus familiaris; details: dog, read-out: permeability
[3] = target: T1, Bromodomain-containing protein 4 (Homo sapiens, UniProt O60885); assay: Inhibition of BRD4 in human H1299 cells assessed as decrease in HPV LCR-E2-EP400-mediated transcriptional repression after 24 hrs by Bright-Glo luciferase reporter gene assay; assay type: cell-based
Liver [4] = assay: Unbound intrinsic clearance in mouse liver microsomes; assay type: ADME, microsome
Summary of the method: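 Liver microsome stability is expressed as unbound intrinsic clearance, Cl_int,u, in L/hr/kg. Dextromethorphan served as the in-house low-clearance reference control and verapamil as the high-clearance reference control.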

[5] = target: T1, Bromodomain-containing protein 4; assay: Binding affinity to human N-terminal His6-tagged BRD4 BD1-BD2 (K57 to K550 residues) after 1 hr using alexa-647 conjugated probe by TR-FRET assay
MX1 = assay: Antiproliferative activity against human MX1 cells after 72 hrs by Cell Titer Glo assay; assay type: functional, cell-based; details: MX1, 72 h
Liver [6] = assay: Unbound intrinsic clearance in rat liver microsomes at 10 uM preincubated for 5 mins followed by NADPH addition measured after 60 mins by HPLC-UV-MS analysis; assay type: ADME, microsome; details: 1 h
[7] = Fraction unbound in rat plasma at 1 uM after 4 hrs by LC-MS/MS method; assay type: ADME, cell-free
Rattus norvegicus [8] = assay: Plasma unbound clearance in rat at 1 mg/kg, iv; assay type: ADME, organism-based; details: in vivo
Summary of the method: (§1)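 In rats, 1 mg/kg was given by both IV and PO routes. IV clearance is unbound (Cl_p,u, L/hr/kg). FaFg is taken as F/(1-Clp/Qh), using rat Qh 3.8 L/hr/kg. Unbound plasma fraction was determined in rat plasma.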

Rattus norvegicus [9] = assay: Unbound AUC in rat at 1 mg/kg, po; details: in vivo
[10] = Oral bioavailability in rat at 1 mg/kg; assay type: ADME, organism-based; details: in vivo; summary of the method: as §1
Mus musculus [11] = assay: Oral absorption in mouse at 10 mg/kg; assay type: ADME, organism-based; details: in vivo
Summary of the method: (§2)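 Oral absorption is expressed as FaFg, calculated as F/(1-Clp/Qh). Liver blood flow (Qh) was 5.2 L/hr/kg for mouse and 3.8 L/hr/kg for rat. Mouse dosing was 3 mg/kg IV and 10 mg/kg PO; rat dosing was 1 mg/kg IV and PO.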

Mus musculus [12] = assay: Plasma unbound clearance in mouse at 3 mg/kg, iv; assay type: ADME, organism-based; details: in vivo
Summary of the method: (§3)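 Mouse PK: 3 mg/kg IV and 10 mg/kg PO. Clearance is expressed unbound, Cl_p,u in L/hr/kg. AUC is unbound, in µM*hr. FaFg is computed as F/(1-Clp/Qh), with mouse liver blood flow Qh 5.2 L/hr/kg. Unbound plasma fraction was measured separately.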

Mus musculus [13] = assay: Unbound AUC in mouse at 10 mg/kg, po; assay type: ADME, organism-based; details: in vivo; summary of the method: as §3
Rattus norvegicus [14] = assay: Oral absorption in rat at 1 mg/kg; assay type: ADME, organism-based; details: in vivo; summary of the method: as §2
[15] = Oral bioavailability in mouse at 10 mg/kg; assay type: ADME, organism-based; details: in vivo; summary of the method: as §3
[16] = Fraction unbound in mouse plasma at 1 uM after 4 hrs by LC-MS/MS method; assay type: ADME, cell-free

| Structure (SMILES) | CL free (Liver [1]) [mL/min/kg] | Papp [2] [×10⁻⁶ cm/s] | pEC50 [3] | CL free (Liver [4]) [mL/min/kg] | pKi [5] | pEC50 (MX1) | CL free (Liver [6]) [mL/min/kg] | fraction unbound at 4 h, 1 µM [7] | clearance (Rattus norvegicus [8]) [mL/min/kg] | fAUC (Rattus norvegicus [9]) [µM·h] | bioavailability [10] [%] | FaFg (Mus musculus [11]) | clearance (Mus musculus [12]) [mL/min/kg] | fAUC (Mus musculus [13]) [µM·h] | FaFg (Rattus norvegicus [14]) | bioavailability [15] [%] | fraction unbound at 4 h, 1 µM [16] |
| --- | --- | --- | --- | --- | --- | --- | --- | --- | --- | --- | --- | --- | --- | --- | --- | --- | --- |
| Cn1cc(-c2cc(NS(C)(=O)=O)ccc2Oc2ccc(F)cc2Cl)c2cc[nH]c2c1=O | 233 | 11 | 7.46 | 850 | 8.51 | 7.57 | 317 |  |  |  |  |  |  |  |  |  |  |
| Cn1cc(-c2cc(NS(C)(=O)=O)cnc2Oc2ccccc2)c2cc[nH]c2c1=O | 63.3 | 6 | 7.06 | < 93.3 | 8.39 | 7.34 | 600 |  |  |  |  |  |  |  |  |  |  |
| Cn1cc(-c2cc(C(N)=O)ccc2Oc2ccccc2)c2cc[nH]c2c1=O | 48.3 | 14 | 7.15 | 450 | 7.85 | 6.92 | 550 |  |  |  |  |  |  |  |  |  |  |
| CCS(=O)(=O)Nc1ccc(Oc2ccc(C#N)cc2)c(-c2cn(C)c(=O)c3[nH]ccc23)c1 | 41.7 | 11 | 7.32 | < 108 | 8.03 | 7.77 | 81.7 |  |  |  |  |  |  |  |  |  |  |
| Cn1cc(-c2cc(NS(C)(=O)=O)ccc2OC2CCC(F)(F)CC2)c2cc[nH]c2c1=O | < 38.3 | 12 | 7.70 | 717 | 7.72 | 7.72 | 200 |  |  |  |  |  |  |  |  |  |  |
| Cn1cc(-c2cc(NS(C)(=O)=O)ccc2OCc2ccccc2)c2cc[nH]c2c1=O | 122 | 24 | 6.92 | 900 | 7.17 | 6.96 | 567 |  |  |  |  |  |  |  |  |  |  |
| Cn1cc(-c2ccccc2Oc2ccccc2)cc(N)c1=O |  |  | 5.07 |  | 5.52 | < 5.30 |  |  |  |  |  |  |  |  |  |  |  |
| CN(C)S(=O)(=O)Nc1ccc(Oc2ccccc2)c(-c2cn(C)c(=O)c3[nH]ccc23)c1 | 233 | 19 | 7.37 | 2330 | 8.54 | 7.19 | 4000 |  |  |  |  |  |  |  |  |  |  |
| Cn1cc(-c2cc(NS(=O)(=O)CC(F)(F)F)ccc2Oc2ccccc2)c2cc[nH]c2c1=O | 46.7 | 16 | 7.66 | 650 | 8.36 | 7.51 | 1270 |  |  |  |  |  |  |  |  |  |  |
| CC(=O)Nc1ccc(Oc2ccccc2)c(-c2cn(C)c(=O)c3[nH]ccc23)c1 | 113 | 28 | 7.59 | 3500 | 8.01 | 7.34 | 767 |  |  |  |  |  |  |  |  |  |  |
| CCS(=O)(=O)Nc1ccc(OC2CCN(C)CC2)c(-c2cn(C)c(=O)c3[nH]ccc23)c1 | < 28.3 | 0.55 | 6.06 | < 85 | 6.37 | 6.68 | 80 |  |  |  |  |  |  |  |  |  |  |
| Cn1cc(-c2cc(NS(C)(=O)=O)ccc2Oc2ccc(F)cc2F)c2cc[nH]c2c1=O | 155 | 17 | 7.68 | 283 | 8.35 | 7.54 | < 65 | 0.036 | 417 | 0.19 | 40 | 0.7 | 167 | 1.3 | 0.52 | 65 | 0.033 |
| Cn1cc(-c2cc(NS(C)(=O)=O)ccc2OC2CCCCC2)c2cc[nH]c2c1=O | 450 | 23 | 7.74 | 3670 | 8.43 | 7.85 | 1600 |  |  |  |  |  |  |  |  |  |  |
| Cn1cc(-c2ccccc2Oc2ccccc2)ccc1=O |  |  | 5.39 |  | 6.05 | 5.32 |  |  |  |  |  |  |  |  |  |  |  |
| CCS(=O)(=O)Nc1ccc(OCC(C)(C)C)c(-c2cn(C)c(=O)c3[nH]ccc23)c1 | 283 | 43 | 7.10 | 1030 | 7.42 | 7.11 | 433 |  |  |  |  |  |  |  |  |  |  |
| Cn1cc(-c2cc(NS(C)(=O)=O)ccc2Oc2ccccc2C(F)(F)F)c2cc[nH]c2c1=O | 533 | 7.8 | 7.12 | 1350 | 8.19 | 7.08 | 250 |  |  |  |  |  |  |  |  |  |  |
| Cn1cc(-c2cc(NS(C)(=O)=O)ccc2Oc2ccccc2)c2cc[nH]c2c1=O | 83.3 | 12 | 7.96 | 300 | 8.62 | 7.80 | 2000 | 0.034 | 1230 | 0.016 | 10 | 0.77 | 650 | 0.34 | 0.32 | 55 | 0.039 |

| Structure (SMILES) | CL free (Liver [1]) [mL/min/kg] | Papp [2] [×10⁻⁶ cm/s] | pEC50 [3] | CL free (Liver [4]) [mL/min/kg] | pKi [5] | pEC50 (MX1) | CL free (Liver [6]) [mL/min/kg] | fraction unbound at 4 h, 1 µM [7] | clearance (Rattus norvegicus [8]) [mL/min/kg] | fAUC (Rattus norvegicus [9]) [µM·h] | bioavailability [10] [%] | FaFg (Mus musculus [11]) | clearance (Mus musculus [12]) [mL/min/kg] | fAUC (Mus musculus [13]) [µM·h] | FaFg (Rattus norvegicus [14]) | bioavailability [15] [%] | fraction unbound at 4 h, 1 µM [16] |
| --- | --- | --- | --- | --- | --- | --- | --- | --- | --- | --- | --- | --- | --- | --- | --- | --- | --- |
| Cn1cc(-c2cc(S(N)(=O)=O)ccc2Oc2ccccc2)c2cc[nH]c2c1=O | < 43.3 | 22 | 7.41 | 517 | 8.44 | 7.25 | 1320 |  |  |  |  |  |  |  |  |  |  |
| CCS(=O)(=O)Nc1ccc(Oc2cncnc2)c(-c2cn(C)c(=O)c3[nH]ccc23)c1 | < 33.3 | 1 | 6.77 | 233 | 7.49 | 6.89 | 48.3 |  |  |  |  |  |  |  |  |  |  |
| COCCc1ccc(OCC(O)CNC(C)C)cc1 (stereo unspecified) [METOPROLOL] |  | 36 |  |  |  |  |  |  |  |  |  |  |  |  |  |  |  |
| CCNC(=O)c1ccc(Oc2ccccc2)c(-c2cn(C)c(=O)c3[nH]ccc23)c1 | 68.3 | 30 | 7.15 | 717 | 7.49 | 6.89 | 4000 |  |  |  |  |  |  |  |  |  |  |
| Cn1cc(-c2cc(NS(C)(=O)=O)ccc2OC2CCOCC2)c2cc[nH]c2c1=O | < 30 | 1.7 | 7.05 | < 90 | 7.17 | 7.14 | 233 |  |  |  |  |  |  |  |  |  |  |
| Cc1cc(-c2ccccc2Oc2ccccc2)c[nH]c1=O |  |  | 5.64 |  | 5.77 | 5.62 |  |  |  |  |  |  |  |  |  |  |  |
| CCS(=O)(=O)Nc1ccc(Oc2c(F)cc(F)cc2F)c(-c2cn(C)c(=O)c3[nH]ccc23)c1 | 102 | 21 | 7.72 | 900 | 7.92 | 8.10 | 233 |  |  |  |  |  |  |  |  |  |  |
| Cn1cc(-c2cc(NS(C)(=O)=O)ccc2Oc2cccnc2)c2cc[nH]c2c1=O | 86.7 | 3 | 7.17 | 533 | 8.20 | 7.47 | 350 |  |  |  |  |  |  |  |  |  |  |
| CCS(=O)(=O)Nc1ccc(Oc2ccc(C(F)(F)F)cc2)c(-c2cn(C)c(=O)c3[nH]ccc23)c1 | 128 | 11 | 7.19 | 2830 | 8.05 | 7.52 | 583 |  |  |  |  |  |  |  |  |  |  |
| CCS(=O)(=O)Nc1ccc(Oc2ccc(Cl)cc2)c(-c2cn(C)c(=O)c3[nH]ccc23)c1 | < 96.7 | 21 | 7.77 | 900 | 8.47 | 7.66 | 200 |  |  |  |  |  |  |  |  |  |  |
| Cn1cc(-c2cc(S(C)(=O)=O)ccc2Oc2ccccc2)c2cc[nH]c2c1=O | 91.7 | 24 | 7.30 | 383 | 8.24 | 7.28 | 1080 |  |  |  |  |  |  |  |  |  |  |
| CCS(=O)(=O)Nc1ccc(Oc2ccccc2)c(-c2cn(C)c(=O)c3[nH]ccc23)c1 | < 45 | 22 | 8.09 | 917 | 8.82 | 7.85 | 3330 |  |  |  |  |  |  |  |  |  |  |
| Cc1sc2c(c1C)C(c1ccc(Cl)cc1)=N[C@@H](CC(=O)OC(C)(C)C)c1nnc(C)n1-2 |  |  |  |  |  | 6.60 |  |  |  |  |  |  |  |  |  |  |  |
| CCS(=O)(=O)Nc1ccc(OC2CCC(N(C)C)CC2)c(-c2cn(C)c(=O)c3[nH]ccc23)c1 (stereo unspecified) | < 26.7 | 2.7 | 6.57 | 125 | 7.59 | 7.07 | < 45 |  |  |  |  |  |  |  |  |  |  |
| COc1ccc2c(c1)[C@]13CCCC[C@@H]1[C@H](C2)N(C)CC3 [DEXTROMETHORPHAN] | 123 |  |  |  |  |  |  |  |  |  |  |  |  |  |  |  |  |
| Cn1cc(-c2ccccc2Oc2ccccc2)c2cc[nH]c2c1=O | 1670 | 31 | 6.32 | 93300 | 7.32 | 6.26 | 40000 |  |  |  |  |  |  |  |  |  |  |
